Measured values: ChEMBL document CHEMBL5053483, “Structure-Activity Relationship Study of Dexrazoxane Analogues Reveals ICRF-193 as the Most Potent Bisdioxopiperazine against Anthracycline Toxicity to Cardiomyocytes Due to Its Strong Topoisomerase IIβ Interactions” (J Med Chem, 2021)
Each block holds one compound with its values, some of them ahead of it. Activity calls are given as the source filed them. The calls are words filed in the database; no cut-off is given here.

Tests used:
[1] = system: Neonatal ventricular cardiomyocytes; assay: (§1) Cardioprotective activity against DAU-induced cardiotoxicity in Wistar rat neonatal ventricular cardiomyocytes preincubated for 3 hrs followed by DAU addition for 3 hrs and further incubated for 48 hrs in drug free medium by LDH assay; format: functional, tissue-based; conditions: time 6.0 hrs
Outline: (§2)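 Neonatal rat ventricular cardiomyocytes from collagenase II digests, preplated 2 h, 400 000 cells/well. Kept in serum- and pyruvate-free DMEM/F12. Cells pretreated 3 h with compound (10–100 μM), then co-incubated 3 h with 1.2 μM daunorubicin or without it. After 48 h in drug-free medium, LDH released to the medium was measured at 340 nm as percent of total LDH; four experiments.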

HL-60 [2] = assay: Antiproliferative activity against human HL-60 cells assessed as increase in daunorubicin activity at 100 uM after 72 hrs in presence of 15 nM of daunorubicin by XTT assay
HL-60 [3] = assay: Antiproliferative activity against human HL-60 cells at 100 uM after 72 hrs by XTT assay; format: functional, cell-based
Outline: (§3)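 HL-60 (ATCC) grown in RPMI-1640 with 10% FBS and antibiotics at 37 °C, 5% CO2. Seeded at 10 000 cells/well, exposed to compound for 72 h. XTT/PMS (1 mg/mL XTT, 50 μM PMS in PBS) added, absorbance read at 450 nm after 4 h. Results as percent of DMSO control; four independent experiments.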

[4] = Cytotoxicity against Wistar rat neonatal ventricular cardiomyocytes at 1.2 uM by LDH assay; format: tissue-based; outline: as §2
HL-60 [5] = assay: Antiproliferative activity against human HL-60 cells after 72 hrs by XTT assay; format: functional, cell-based; conditions: HL-60, 72 h; outline: as §3
[6] = target: DNA topoisomerase 2-alpha (Homo sapiens, UniProt P11388); assay: Inhibition of human TOP2A assessed as reduction in […] using kDNA as substrate incubated for 30 min
Outline: (§4)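 Recombinant human TOP2A or TOP2B incubated with kDNA for 30 min at 37 °C. Buffer: 55 mM Tris-HCl pH 7.5, 135 mM NaCl, 10 mM MgCl2, 5 mM DTT, 0.1 mM EDTA, 3 mM ATP, 100 μg/mL BSA, 1% final DMSO. Compounds tested at 1–1000 μM. Products resolved on 1% agarose, SYBR Safe stained. Signal normalized to the untreated control on the same gel; three measurements.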

[7] = Metal chelating activity assessed as displacement of Fe3+ from DAU-Fe3+ complex measured for 10 mins by spectrophotometric method
Outline: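 DAU–Fe3+ complex (3:1) placed in 50 mM Tris/150 mM KCl, pH 7.4, room temperature, at 45 μM DAU and 15 μM Fe3+ final. After 3 min of equilibration, compound (100 μM) was added, with EDTA or SIH as reference chelators. Absorbance at 600 nm followed for 10 min, and the endpoint absorbance was compared.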

[8] = as §1; format: functional, tissue-based; outline: as §2
DNA topoisomerase 2-beta = DNA topoisomerase 2-beta (Homo sapiens, UniProt Q02880); assay: Inhibition of human TOP2B assessed as reduction in […] using kDNA as substrate incubated for 30 min; outline: as §4
Chain of DNA topoisomerase 2-beta (Q02880 whole entry): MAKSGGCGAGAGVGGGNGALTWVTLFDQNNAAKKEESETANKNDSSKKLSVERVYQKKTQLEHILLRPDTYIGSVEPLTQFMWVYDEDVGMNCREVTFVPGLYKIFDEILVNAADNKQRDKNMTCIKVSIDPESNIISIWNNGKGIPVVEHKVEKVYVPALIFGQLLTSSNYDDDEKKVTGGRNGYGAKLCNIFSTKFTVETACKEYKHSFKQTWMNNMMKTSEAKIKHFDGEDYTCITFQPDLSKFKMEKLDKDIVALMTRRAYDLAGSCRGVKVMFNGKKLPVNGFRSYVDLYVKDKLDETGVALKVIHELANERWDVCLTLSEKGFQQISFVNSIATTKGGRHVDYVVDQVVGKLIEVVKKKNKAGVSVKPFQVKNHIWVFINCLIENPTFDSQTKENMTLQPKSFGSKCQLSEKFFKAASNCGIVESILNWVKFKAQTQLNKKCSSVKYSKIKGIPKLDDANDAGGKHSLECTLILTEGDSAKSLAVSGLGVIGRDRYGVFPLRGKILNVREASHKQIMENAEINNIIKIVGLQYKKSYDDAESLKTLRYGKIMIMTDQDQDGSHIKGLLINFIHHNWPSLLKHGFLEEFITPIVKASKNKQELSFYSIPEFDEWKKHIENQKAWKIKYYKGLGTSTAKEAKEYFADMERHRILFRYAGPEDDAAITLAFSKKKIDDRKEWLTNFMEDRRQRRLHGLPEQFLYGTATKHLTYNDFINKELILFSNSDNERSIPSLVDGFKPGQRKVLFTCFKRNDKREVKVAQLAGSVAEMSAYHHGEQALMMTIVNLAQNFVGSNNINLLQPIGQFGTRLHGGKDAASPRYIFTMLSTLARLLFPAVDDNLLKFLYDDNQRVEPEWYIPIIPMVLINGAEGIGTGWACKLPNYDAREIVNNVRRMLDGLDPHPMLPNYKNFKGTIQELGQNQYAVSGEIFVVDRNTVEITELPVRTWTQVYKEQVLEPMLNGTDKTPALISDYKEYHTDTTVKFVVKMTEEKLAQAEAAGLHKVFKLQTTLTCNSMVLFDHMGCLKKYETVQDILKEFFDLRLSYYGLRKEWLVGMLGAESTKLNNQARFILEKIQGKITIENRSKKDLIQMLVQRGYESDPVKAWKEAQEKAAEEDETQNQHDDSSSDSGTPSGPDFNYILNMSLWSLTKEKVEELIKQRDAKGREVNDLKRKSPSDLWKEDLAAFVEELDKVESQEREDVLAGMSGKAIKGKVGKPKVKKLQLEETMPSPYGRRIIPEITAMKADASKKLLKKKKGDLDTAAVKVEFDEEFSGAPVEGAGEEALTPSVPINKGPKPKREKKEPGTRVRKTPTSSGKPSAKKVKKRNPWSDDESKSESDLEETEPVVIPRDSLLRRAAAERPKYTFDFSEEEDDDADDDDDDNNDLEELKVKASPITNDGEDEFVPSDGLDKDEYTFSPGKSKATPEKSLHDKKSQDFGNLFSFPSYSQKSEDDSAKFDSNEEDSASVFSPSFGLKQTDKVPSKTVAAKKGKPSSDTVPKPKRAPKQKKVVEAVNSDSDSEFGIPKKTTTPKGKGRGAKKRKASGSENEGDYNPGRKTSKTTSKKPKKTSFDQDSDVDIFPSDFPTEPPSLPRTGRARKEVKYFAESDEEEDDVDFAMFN

Chain of DNA topoisomerase 2-alpha (P11388 whole entry): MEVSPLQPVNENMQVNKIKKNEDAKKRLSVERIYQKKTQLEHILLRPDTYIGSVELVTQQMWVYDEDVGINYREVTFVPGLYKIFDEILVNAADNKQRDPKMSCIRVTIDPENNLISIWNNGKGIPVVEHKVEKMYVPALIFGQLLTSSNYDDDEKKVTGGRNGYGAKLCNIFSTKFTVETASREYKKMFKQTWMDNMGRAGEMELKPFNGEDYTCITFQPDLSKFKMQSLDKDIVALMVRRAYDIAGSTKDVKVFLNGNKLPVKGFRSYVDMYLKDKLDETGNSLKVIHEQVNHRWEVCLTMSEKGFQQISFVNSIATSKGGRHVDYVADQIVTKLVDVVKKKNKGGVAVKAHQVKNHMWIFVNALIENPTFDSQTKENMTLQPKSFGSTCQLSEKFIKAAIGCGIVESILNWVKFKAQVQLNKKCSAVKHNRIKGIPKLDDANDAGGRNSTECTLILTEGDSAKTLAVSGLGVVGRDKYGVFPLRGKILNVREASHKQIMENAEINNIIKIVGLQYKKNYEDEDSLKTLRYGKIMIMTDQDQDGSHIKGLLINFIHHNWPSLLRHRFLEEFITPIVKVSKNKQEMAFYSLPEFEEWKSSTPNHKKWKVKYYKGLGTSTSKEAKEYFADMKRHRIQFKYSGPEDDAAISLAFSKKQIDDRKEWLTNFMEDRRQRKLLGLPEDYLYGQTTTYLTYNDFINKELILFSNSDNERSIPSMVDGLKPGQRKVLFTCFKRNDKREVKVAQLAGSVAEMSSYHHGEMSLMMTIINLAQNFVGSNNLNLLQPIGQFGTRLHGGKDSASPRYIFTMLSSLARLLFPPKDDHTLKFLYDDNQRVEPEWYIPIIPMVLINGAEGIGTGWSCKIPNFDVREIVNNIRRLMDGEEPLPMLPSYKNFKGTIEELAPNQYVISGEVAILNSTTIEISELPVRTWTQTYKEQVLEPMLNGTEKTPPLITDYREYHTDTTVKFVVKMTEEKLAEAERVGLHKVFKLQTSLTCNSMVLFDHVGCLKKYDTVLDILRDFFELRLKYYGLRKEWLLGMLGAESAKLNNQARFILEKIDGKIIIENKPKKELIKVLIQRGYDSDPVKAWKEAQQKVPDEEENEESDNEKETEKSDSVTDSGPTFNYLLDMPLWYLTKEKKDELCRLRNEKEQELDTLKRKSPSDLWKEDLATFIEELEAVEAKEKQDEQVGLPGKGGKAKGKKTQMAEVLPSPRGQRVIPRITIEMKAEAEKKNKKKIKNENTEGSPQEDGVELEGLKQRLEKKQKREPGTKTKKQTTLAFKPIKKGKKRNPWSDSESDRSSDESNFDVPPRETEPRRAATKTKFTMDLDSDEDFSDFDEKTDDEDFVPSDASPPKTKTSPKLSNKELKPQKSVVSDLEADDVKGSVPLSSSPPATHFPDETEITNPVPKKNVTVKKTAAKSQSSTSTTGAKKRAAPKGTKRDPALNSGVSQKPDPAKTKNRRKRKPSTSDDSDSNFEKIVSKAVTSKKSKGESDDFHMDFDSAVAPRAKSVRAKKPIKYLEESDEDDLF

SMILES: CC(C)(CN1CC(=O)NC(=O)C1)N1CC(=O)NC(=O)C1
- Activity [1]: inactive

SMILES: CN(CCN(C)C1CC(=O)NC1=O)C1CC(=O)NC1=O (stereo unspecified)
- Activity (HL-60 [2]): Active
- Activity (HL-60 [3]): Active

SMILES: O=C1CN(CC(O)CN2CC(=O)NC(=O)C2)CC(=O)N1
- Activity (HL-60 [3]): Active

- IC50 (HL-60 [5]): 0.015 µM
SMILES: COc1cccc2c1C(=O)c1c(O)c3c(c(O)c1C2=O)C[C@@](O)(C(C)=O)C[C@@H]3O[C@H]1C[C@H](N)[C@H](O)[C@H](C)O1 [DAUNORUBICIN]
- Activity [4]: 40%

- IC50 [6]: 40 µM
- IC50 (HL-60 [5]): 18 µM
- Activity [7]: 77%
- IC50 (DNA topoisomerase 2-beta): 50 µM
SMILES: C[C@@H](CN1CC(=O)NC(=O)C1)N1CC(=O)NC(=O)C1 [DEXRAZOXANE]
- EC50 [8]: 101 µM
